# Assay outcomes deposited in PubChem by Johns Hopkins Ion Channel Center.
# Shown are actives, neighbours in structure and some others; about 2.3% of the full set was active somewhere.
# TRPC4 PAM: positive allosteric modulators of TRPC4, primary screen, cell-based, mouse TRPC4beta, HEK293 mu-opioid, Fluo-4 calcium | AID 2227, 2009 | 0.42% of 310,000 active | DAMGO EC20, Fluo-4 Ca2+ flux; active compounds read high | B-score at 10 µM;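 active means B-score of calcium response area above 5 SD of library B-scores, with initial fluorescence ratio within 5 SD of library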
# Target sequence (Q9QUQ5 whole entry, looked up): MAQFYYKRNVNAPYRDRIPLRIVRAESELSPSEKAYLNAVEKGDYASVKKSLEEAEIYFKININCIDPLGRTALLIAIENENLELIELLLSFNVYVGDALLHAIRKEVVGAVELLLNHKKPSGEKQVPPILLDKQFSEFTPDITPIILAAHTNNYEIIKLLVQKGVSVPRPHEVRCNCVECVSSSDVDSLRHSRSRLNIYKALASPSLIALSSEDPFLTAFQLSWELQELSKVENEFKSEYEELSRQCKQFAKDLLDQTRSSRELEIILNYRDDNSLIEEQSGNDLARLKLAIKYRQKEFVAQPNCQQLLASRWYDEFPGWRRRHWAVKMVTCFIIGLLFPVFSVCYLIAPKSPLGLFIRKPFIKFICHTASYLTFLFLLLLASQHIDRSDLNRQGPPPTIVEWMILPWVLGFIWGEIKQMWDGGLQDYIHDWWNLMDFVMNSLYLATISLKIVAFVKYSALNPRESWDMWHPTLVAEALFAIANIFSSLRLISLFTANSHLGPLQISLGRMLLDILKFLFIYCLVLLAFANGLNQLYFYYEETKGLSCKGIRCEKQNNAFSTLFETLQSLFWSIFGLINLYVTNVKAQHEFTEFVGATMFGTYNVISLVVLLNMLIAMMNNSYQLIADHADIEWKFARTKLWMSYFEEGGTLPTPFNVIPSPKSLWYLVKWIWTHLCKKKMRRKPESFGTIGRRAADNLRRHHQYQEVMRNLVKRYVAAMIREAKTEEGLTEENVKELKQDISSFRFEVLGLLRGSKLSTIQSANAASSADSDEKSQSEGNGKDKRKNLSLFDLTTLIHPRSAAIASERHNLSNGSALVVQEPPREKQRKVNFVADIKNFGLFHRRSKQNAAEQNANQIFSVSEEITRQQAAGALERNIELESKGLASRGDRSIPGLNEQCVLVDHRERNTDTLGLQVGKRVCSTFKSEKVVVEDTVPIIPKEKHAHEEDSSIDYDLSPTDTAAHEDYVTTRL
# TRPC4 agonist: activators of mouse TRPC4 channel, primary screen, Fluo4 calcium, HEK293 TRPC4beta/mu-opioid cells. Fluo4 calcium fluorescence; active compounds read high. B-score at 10 µM. 0.49% of 310,000 active;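 active means B-score above 5 SD of library B-scores, and initial fluorescence ratio not above library mean plus 5 SD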;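 further: positive B-score marks a calcium rise read as TRPC4 activation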
#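 system = HEK293 cells stably co-expressing mouse TRPC4beta and mu-opioid receptor | schedule = Fluo4 dye loading 45 min at room temperature, 110 s recording | measure = B-scored integrated calcium fluorescence ratio | signal = Fluo4 calcium-sensitive dye fluorescence, kinetic, 1 Hz baseline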
# TRPC6 inhibitor: mouse TRPC6 channel inhibitors, primary screen, cell-based, HEK293, membrane potential dye | Short transient receptor potential channel 6 (Mus musculus), Q61143 | ACh-evoked depolarization; active compounds read low | B-score at 10 µM | 1.1% of 310,000 active | AID 2553, 2010;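 active means B-score under library mean minus 3 SD, initial fluorescence not abnormally high, positive integrated signal ratio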;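 further: B-score derived from integrated fluorescence ratio over the kinetic read; more negative B-score means stronger inhibition of depolarization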
# TRPC6 act: mouse TRPC6 channel activators, primary screen, cell-based, HEK293, membrane potential dye | B-score at 10 µM | AID 2550, 2010 | Short transient receptor potential channel 6 (Mus musculus), Q61143 | HEK293-TRPC6 membrane potential dye fluorescence; active compounds read high | 0.13% of 310,000 active;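 active means B-score of the integrated fluorescence ratio above library mean plus 3 SD, and starting fluorescence ratio within library mean plus 5 SD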;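 further: higher score means more depolarization so channel activation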
# TRPC4 inh: inhibitors of mouse TRPC4 channel, primary screen, Fluo4 calcium, HEK293 TRPC4beta/mu-opioid cells | Short transient receptor potential channel 4 (Mus musculus), Q9QUQ5 | DAMGO-evoked Fluo4 calcium flux; active compounds read low | B-score at 10 µM | 0.39% of 300,000 active;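 active means B-score over 3 SD under the library average, no early fluorescence shift, positive overall ratio signal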
#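 Assay system: HEK293 cells with stable TRPC4beta plus mu-opioid receptor expression. Dosing: single dose. Measured by: Fluo4 Ca2+ flux fluorescence. Also added: DAMGO in two steps, submaximal then maximal. Read-out: B score from integrated Fluo4 fluorescence ratio.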
# TRPC4 spec 2: second selectivity test of TRPC6 inhibitors: effect on mouse TRPC4. shares compounds with TRPC6 inhibitor. HEK293 TRPC4/MOR, membrane potential dye fluorescence; channel activated by saturating DAMGO dose. inhibition, % at 10 µM. 42% of 920 active. AID 2776;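 active means compounds whose fluorescence signal differed from control wells by over 3 SD, either direction, in both duplicate plates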
# TRPC4 spec: mouse TRPC4 modulation by TRPC6 hits, confirmation, selectivity assay for TRPC6 inhibitor project, cell-based, HEK293 TRPC4/mu-opioid, membrane potential dye. shares compounds with TRPC6 inhibitor. membrane potential fluorescence. activity change, negative = inhibition, % at 10 µM. 61% of 920 active. AID 2777, 2010;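 active means rise or fall in signal beyond 3 SD of buffer-only wells in both replicate plates, either sign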;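 further: integrated kinetic ratio of fluorescence range over baseline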
# HEK293 MPD ctr 2-1: nonspecific membrane potential effects, parental HEK293, confirmation, counter-screen for TRPC6 inhibitor project, cell-based, second counter screen; signal change vs control, % at 10 µM; 31% of 920 active; parental HEK293 membrane potential dye fluorescence; maximal acetylcholine challenge after compound addition; shares compounds with TRPC6 inhibitor;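 active means membrane potential signal moving either way by over 3 SD of the maximum-effect control, in both duplicate plates, meaning non-specific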
# HEK293 MPD ctr-1: membrane potential modulation in parental HEK293, confirmation, counter-screen for TRPC6 inhibitor project, cell-based. parental HEK293 membrane potential dye fluorescence. AID 2780, 2010. 60% of 920 active. membrane potential signal change, % at 10 µM. shares compounds with TRPC6 inhibitor;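 active means membrane potential signal shifting up or down by more than 3 SD of buffer-only wells, on both duplicate plates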
# HEK293 MPD ctr-2: parental HEK293 membrane potential modulation, confirmation, counter-screen for TRPC6 modulator project, cell-based; shares compounds with TRPC6 inhibitor; membrane potential dye fluorescence; membrane potential signal change, % at 10 µM; 51% of 2,400 active;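 active means membrane potential signal moves up or down beyond 5 SD from buffer-only wells, on both duplicate plates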
# HEK293 MPD ctr 2-2: parental HEK293 nonspecific activity of TRPC6 modulators, second screen | shares compounds with TRPC6 inhibitor | membrane potential dye fluorescence; after compound, maximal acetylcholine stimulation | inhibition, % at 10 µM | 14% of 2,400 active;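 active means membrane potential signal drops by more than 5 SD from the mean control signal, in both duplicate plates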
# TRPC4 ctr mod: TRPC4 modulation by TRPC6 hit compounds, confirmation, selectivity assay for TRPC6 modulator project, cell-based, HEK293 TRPC4/mu-opioid, membrane potential dye, mouse | shares compounds with TRPC6 inhibitor | membrane potential fluorescence | percent change from control (negative = decrease, positive = increase), % at 10 µM | 69% of 2,400 active;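 active means membrane potential signal moved up or down beyond 5 SD of buffer control wells, in both duplicate plates, actives on both sides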
# TRPC4 ctr inh 2: second check of whether TRPC6 modulators also affect mouse TRPC4. shares compounds with TRPC6 inhibitor. 55% of 2,400 active. inhibition, % at 10 µM. HEK293 TRPC4/mu-opioid, membrane potential dye fluorescence; stimulated with maximal-effect DAMGO. AID 488928;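 active means drop in membrane potential signal beyond 5 SD of the control wells in both duplicate plates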;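 further: TRPC4 counter screen for TRPC6 hits run under conditions tuned for TRPC6 not TRPC4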
# TRPC6 block conf: mouse TRPC6 channel inhibitors, confirmation, HEK293 cells, membrane potential dye, duplicate; shares compounds with TRPC6 inhibitor; ACh-evoked depolarization; inhibition, % at 10 µM; 43% of 3,300 active; AID 488960, 2010;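 active means fluorescence ratio falls more than 5 SD below the full-stimulation control mean, in both duplicate runs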;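 further: integrated fluorescence ratio of peak minus minimum over baseline after agonist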
# TRPC6 act confirm: mouse TRPC6 channel activators, confirmation, HEK293 cells, membrane potential dye, duplicate. shares compounds with TRPC6 inhibitor. HEK293-TRPC6 membrane potential dye fluorescence, FDSS. activation, % at 10 µM. 11% of 2,800 active. AID 488961, 2010;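 active means ratio signal rise beyond 5 SD above unstimulated control wells' mean, seen in both duplicate runs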
# A number is an active result; . = inactive; / = no result given.
SMILES,TRPC4 PAM,TRPC4 agonist,TRPC6 inhibitor,TRPC6 act,TRPC4 inh,HEK293 MPD ctr-2,HEK293 MPD ctr 2-2,TRPC4 ctr mod,TRPC4 ctr inh 2,TRPC6 block conf,TRPC6 act confirm,others
CCc1nc(SCC(=O)NC2CCCC2)c2oc3ccccc3c2n1,.,.,.,.,.,/,/,/,/,/,/,
Cc1ccc(Cn2c(=N)n(CC(O)c3ccco3)c3ccccc32)cc1 (stereo not drawn),.,.,-5.6,.,-8,178%,.,33%,88%,54%,/,
O=C(NC1CCCCC1)C(c1ccccc1)N(Cc1ccco1)C(=O)Cn1cnc2ccccc21 (stereo not drawn),.,.,.,17,.,277%,.,119%,.,.,109%,
CC(=O)Oc1ccc2c(=O)c(Oc3ccccc3)coc2c1OC(C)=O,.,.,.,.,.,/,/,/,/,/,/,
CCOC(=O)c1cc2c(=O)n3ccccc3nc2n(CCOC)c1=NC(=O)c1ccncc1,.,.,.,.,.,/,/,/,/,/,/,
CCOC(=O)N1CCN(S(=O)(=O)c2cc(Br)cnc2N)CC1,.,.,-7.2,.,.,/,/,/,/,.,.,TRPC4 spec 2=.;TRPC4 spec=.;HEK293 MPD ctr 2-1=.;HEK293 MPD ctr-1=.
NC(=O)N/N=C(/CCCCCC/C(=N\NC(N)=O)c1ccccc1)c1ccccc1,.,.,.,.,.,/,/,/,/,/,/,
CCOC(=O)c1c(CN2CCCCC2)n(C)c2cc(Br)c(O)c(CN(C)C)c12,.,.,-7.1,.,.,-252%,.,-52%,58%,45%,.,
COc1ccc(OC)c(C(=O)NC(CC(N)=O)c2ccc(N3CCN(c4ccc(F)cc4)CC3)c([N+](=O)[O-])c2)c1 (stereo not drawn),.,.,.,.,.,/,/,/,/,/,/,
Cc1ccc(C(=O)Nc2nc(=O)[nH]s2)cc1,.,.,.,.,.,/,/,/,/,/,/,
CN1CCN(CCCNC(=O)c2ccc3c(c2)N(Cc2ccccc2)CCS3)CC1,.,.,-7.9,.,.,/,/,/,/,.,.,TRPC4 spec 2=62%;TRPC4 spec=.;HEK293 MPD ctr 2-1=.;HEK293 MPD ctr-1=.
